Measurements reported in ChEMBL document CHEMBL1255289, “In vitro antifungal activities of isavuconazole (BAL4815), voriconazole, and fluconazole against 1,007 isolates of zygomycete, Candida, Aspergillus, Fusarium, and Scedosporium species” (2008).
In brackets after ≈: the same amount, converted by molar mass.

Key:
Scedosporium apiospermum [1] = assay: Antifungal activity against Scedosporium apiospermum isolates assessed as lowest compound concentration that produced slight growth or approximately 25% of that of growth control after 24 hrs by CLSI M38-A procedure based assay; type: functional
Lomentospora prolificans [2] = assay: Antifungal activity against Scedosporium prolificans isolates assessed as lowest compound concentration that produced complete inhibition of microbial growth after 24 hrs by CLSI M38-A procedure based assay; type: functional
Lomentospora prolificans [3] = assay: Antifungal activity against Scedosporium prolificans isolates assessed as lowest compound concentration that produced slight growth or approximately 25% of that of growth control after 24 hrs by CLSI M38-A procedure based assay; type: functional
Nakaseomyces glabratus [4] = assay: Antifungal activity against Candida glabrata isolates after 48 hrs by CLSI M27-A2 procedure based assay; type: functional
Method in brief: (§1)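 Candida isolates tested by CLSI M27-A2 broth microdilution at final 0.015–16 µg/ml, or 0.125–128 µg/ml for the comparator azole. Incubation was at 35°C with a visual read at 48 h. MIC-2 was the lowest concentration giving a prominent turbidity drop, about 50% growth inhibition.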

Candida tropicalis [5] = assay: Antifungal activity against Candida tropicalis isolates after 48 hrs by CLSI M27-A2 procedure based assay; type: functional; method in brief: as §1
Candida [6] = assay: Antifungal activity against Candida sp. isolates after 48 hrs by CLSI M27-A2 procedure based assay; type: functional
Method in brief: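 Candida isolates were stored at –70°C as yeast suspensions and subcultured on potato dextrose or Sabouraud agar before use. Broth microdilution used DMSO drug stocks, with final well concentrations of 0.015–16 or 0.125–128 µg/ml depending on the azole. Plates were incubated at 35°C and read macroscopically at 48 h. MIC-2 was the lowest concentration giving a prominent turbidity decrease (~50% growth inhibition).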

Pichia kudriavzevii [7] = assay: Antifungal activity against Candida krusei isolates after 48 hrs by CLSI M27-A2 procedure based assay; type: functional; method in brief: as §1
Aspergillus fumigatus = assay: Antifungal activity against Aspergillus fumigatus isolates by Etest; type: functional
Method in brief: (§2)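 Etest on RPMI agar with 2% glucose, swab-inoculated with the microdilution spore or yeast suspension taken before its 50-fold dilution. Plates were incubated at 35°C and read at 48 h. The MIC was the ellipse–scale intercept, raised to the next twofold dilution step.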

Aspergillus flavus = assay: Antifungal activity against Aspergillus flavus isolates by Etest; type: functional; method in brief: as §2
Aspergillus niger = assay: Antifungal activity against Aspergillus niger isolates by Etest; type: functional; method in brief: as §2
Aspergillus terreus = assay: Antifungal activity against Aspergillus terreus isolates by Etest; type: functional; method in brief: as §2
Aspergillus sp. = assay: Antifungal activity against Aspergillus sp. isolates by Etest; type: functional; method in brief: as §2
Mucor = assay: Antifungal activity against Mucor isolates by Etest; type: functional
Method in brief: (§3)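 Etest. The spore inoculum used for microdilution, taken before the 50-fold dilution, was swabbed onto RPMI agar with 2% glucose, strips applied, and plates held at 35°C and read at 24 h. The MIC was where the inhibition ellipse met the strip scale, rounded up to the next twofold dilution.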

Rhizopus = assay: Antifungal activity against Rhizopus isolates by Etest; type: functional; method in brief: as §3
Absidia = assay: Antifungal activity against Absidia isolates by Etest; type: functional; method in brief: as §3
Cunninghamella = assay: Antifungal activity against Cunninghamella isolates by Etest; type: functional; method in brief: as §3
Syncephalastrum = assay: Antifungal activity against Syncephalastrum isolates by Etest; type: functional; method in brief: as §3
Scedosporium apiospermum [8] = assay: Antifungal activity against Scedosporium apiospermum isolates by Etest; type: functional; method in brief: as §2
Lomentospora prolificans [9] = assay: Antifungal activity against Scedosporium prolificans isolates by Etest; type: functional; method in brief: as §2
Candida albicans = assay: Antifungal activity against Candida albicans isolates by Etest; type: functional; method in brief: as §2
Candida parapsilosis = assay: Antifungal activity against Candida parapsilosis isolates by Etest; type: functional; conditions: Lodderomyces parapsilosis; method in brief: as §2
Nakaseomyces glabratus [10] = assay: Antifungal activity against Candida glabrata isolates by Etest; type: functional; method in brief: as §2
Candida tropicalis [11] = assay: Antifungal activity against Candida tropicalis isolates by Etest; type: functional; method in brief: as §2
Candida [12] = assay: Antifungal activity against Candida sp. isolates by Etest; type: functional; method in brief: as §2
Pichia kudriavzevii [13] = assay: Antifungal activity against Candida krusei isolates by Etest; type: functional; method in brief: as §2
Fusarium [14] = assay: Antifungal activity against Fusarium sp. isolates by Etest; type: functional; method in brief: as §2
Fusarium [15] = assay: Antifungal activity against Fusarium sp. isolates assessed as lowest compound concentration that produced complete inhibition of microbial growth after 24 hrs by CLSI M38-A procedure based assay; type: functional
Fusarium [16] = assay: Antifungal activity against Fusarium sp. isolates assessed as lowest compound concentration that produced slight growth or approximately 25% of that of growth control after 24 hrs by CLSI M38-A procedure based assay; type: functional
Fusarium [17] = assay: Antifungal activity against Fusarium sp. isolates assessed as lowest compound concentration that produced complete inhibition of microbial growth by CLSI M38-A procedure based assay

C[C@@H](c1nc(-c2ccc(C#N)cc2)cs1)[C@](O)(Cn1cncn1)c1cc(F)ccc1F [ISAVUCONAZOLE]
MIC90 (Scedosporium apiospermum [1]): 2 µg/mL (≈ 4.57 µM) | MFC50 (Lomentospora prolificans [2]): >16 µg/mL | MFC90 (Lomentospora prolificans [2]): >16 µg/mL | MFC (Lomentospora prolificans [2]; Lomentospora prolificans, 24 h): > 16 µg/mL | MIC (Lomentospora prolificans [2]; Lomentospora prolificans, 24 h): > 16 µg/mL | MIC (Lomentospora prolificans [3]): 4 µg/mL (≈ 9.14 µM) | MFC50 (Nakaseomyces glabratus [4]): 16 µg/mL (≈ 36.6 µM) | MFC90 (Nakaseomyces glabratus [4]): >16 µg/mL | MFC (Nakaseomyces glabratus [4]; Nakaseomyces glabratus, 48 h): 0.03 µg/mL (≈ 0.0686 µM) | MIC50 (Nakaseomyces glabratus [4]; Nakaseomyces glabratus, 48 h): 0.25 µg/mL (≈ 0.571 µM) | MIC90 (Nakaseomyces glabratus [4]; Nakaseomyces glabratus, 48 h): 1 µg/mL (≈ 2.29 µM) | MFC50 (Candida tropicalis [5]): >16 µg/mL | MFC90 (Candida tropicalis [5]): >16 µg/mL | MFC (Candida tropicalis [5]; Candida tropicalis, 48 h): 2 µg/mL (≈ 4.57 µM) | MIC (Candida tropicalis [5]; Candida tropicalis, 48 h): < 0.015 µg/mL | MIC50 (Candida tropicalis [5]; Candida tropicalis, 48 h): < 0.015 µg/mL | MIC90 (Candida tropicalis [5]; Candida tropicalis, 48 h): 0.06 µg/mL (≈ 0.137 µM) | MFC (Candida [6]): 0.003 µg/mL (≈ 0.00686 µM) | MIC (Candida [6]): > 0.015 µg/mL | MFC (Pichia kudriavzevii [7]): 0.5 µg/mL (≈ 1.14 µM) | MIC (Pichia kudriavzevii [7]): 0.125 µg/mL (≈ 0.286 µM) | MIC (Aspergillus fumigatus): 0.047 µg/mL (≈ 0.107 µM) | MIC50 (Aspergillus fumigatus): 0.25 µg/mL (≈ 0.571 µM) | MIC90 (Aspergillus fumigatus): 0.5 µg/mL (≈ 1.14 µM) | MIC (Aspergillus flavus): 0.016 µg/mL (≈ 0.0366 µM) | MIC50 (Aspergillus flavus): 0.38 µg/mL (≈ 0.869 µM) | MIC90 (Aspergillus flavus): 0.5 µg/mL (≈ 1.14 µM) | MIC (Aspergillus niger): 0.094 µg/mL (≈ 0.215 µM) | MIC50 (Aspergillus niger): 0.5 µg/mL (≈ 1.14 µM) | MIC90 (Aspergillus niger): 0.75 µg/mL (≈ 1.71 µM) | MIC50 (Aspergillus terreus): 0.38 µg/mL (≈ 0.869 µM) | MIC90 (Aspergillus terreus): 0.5 µg/mL (≈ 1.14 µM) | MIC (Aspergillus sp.): 0.02 µg/mL (≈ 0.0457 µM) | MIC (Mucor): 0.19 µg/mL (≈ 0.434 µM) | MIC50 (Mucor): 2 µg/mL (≈ 4.57 µM) | MIC90 (Mucor): > 32 µg/mL | MIC50 (Rhizopus): 1 µg/mL (≈ 2.29 µM) | MIC90 (Rhizopus): > 32 µg/mL | MIC (Absidia): 0.25 µg/mL (≈ 0.571 µM) | MIC (Cunninghamella): 0.38 µg/mL (≈ 0.869 µM) | MIC (Syncephalastrum): 0.25 µg/mL (≈ 0.571 µM) | MIC (Scedosporium apiospermum [8]): > 32 µg/mL | MIC50 (Lomentospora prolificans [9]): > 32 µg/mL | MIC90 (Lomentospora prolificans [9]): > 32 µg/mL | MIC50 (Candida albicans): 0.004 µg/mL (≈ 0.00914 µM) | MIC90 (Candida albicans): 0.015 µg/mL (≈ 0.0343 µM) | MIC50 (Candida parapsilosis): 0.004 µg/mL (≈ 0.00914 µM) | MIC90 (Candida parapsilosis): 0.023 µg/mL (≈ 0.0526 µM) | MIC50 (Nakaseomyces glabratus [10]): 0.094 µg/mL (≈ 0.215 µM) | MIC90 (Nakaseomyces glabratus [10]): 0.38 µg/mL (≈ 0.869 µM) | MIC (Candida tropicalis [11]): 0.003 µg/mL (≈ 0.00686 µM) | MIC50 (Candida tropicalis [11]): 0.015 µg/mL (≈ 0.0343 µM) | MIC90 (Candida tropicalis [11]): 0.125 µg/mL (≈ 0.286 µM) | MIC (Candida [12]): 0.004 µg/mL (≈ 0.00914 µM) | MIC (Pichia kudriavzevii [13]): 0.012 µg/mL (≈ 0.0274 µM) | MIC (Fusarium [14]): 0.38 µg/mL (≈ 0.869 µM) | MIC50 (Fusarium [14]): > 32 µg/mL | MIC90 (Fusarium [14]): > 32 µg/mL | MFC50 (Fusarium [15]): >16 µg/mL | MFC (Fusarium [15]; Fusarium, 24 h): 4 µg/mL (≈ 9.14 µM) | MIC50 (Fusarium [15]; Fusarium, 24 h): 16 µg/mL (≈ 36.6 µM) | MIC90 (Fusarium [15]; Fusarium, 24 h): > 16 µg/mL | MIC50 (Fusarium [16]): 16 µg/mL (≈ 36.6 µM) | MIC90 (Fusarium [16]): > 16 µg/mL | MFC90 (Fusarium [17]): >16 µg/mL
